{"data": "Measured values pooled from the literature", "note": "Lines come from different studies, so protocols differ."}
{"Structure (SMILES)": "O=C(Nc1ccccc1-c1ccc(F)c(F)c1)c1nccnc1C(F)(F)F", "organism": "Verticillium", "assay": "microbial growth", "quantity": "EC50", "result": "11 mg/L"}
{"Structure (SMILES)": "CC1(C)CC[C@]2(NC(=O)N3CCC[C@H]3CN3CCCC3)CC[C@]3(C)C(=CC[C@@H]4[C@@]5(C)CC[C@@H]6OC(C)(C)OC[C@@]6(C)[C@@H]5CC[C@]43C)[C@@H]2C1", "organism": "Leishmania mexicana", "assay": "parasite growth, resazurin", "conditions": "50 µM, amastigote", "quantity": "inhibition", "result": "97.6%"}
{"Structure (SMILES)": "O=C(Nc1cncc(-c2nc3ccccc3o2)c1)c1cc([N+](=O)[O-])c(N2CCNCC2)cc1Cl", "organism": "Leishmania mexicana", "assay": "parasite growth", "system": "J774.A1", "conditions": "intracellular, amastigote", "quantity": "EC50", "result": "0.75 µM"}
{"Structure (SMILES)": "CC1(C)CC[C@]2(C(=O)O)CC[C@]3(C)C(=CC[C@@H]4[C@@]5(C)CC[C@H](O[C@@H]6OC[C@H](O)[C@H](O)[C@H]6O)[C@@](C)(CO)[C@@H]5CC[C@]43C)[C@@H]2C1", "organism": "Leishmania mexicana", "assay": "parasite growth, resazurin", "conditions": "50 µM, amastigote", "quantity": "inhibition", "result": "96.9%"}
{"Structure (SMILES)": "O=C1NC(=S)N/C1=C\\c1c2ccccc2c(-c2ccc(N(c3ccccc3)c3ccccc3)cc2)c2ccccc12", "organism": "Staphylococcus epidermidis", "assay": "microbial growth, broth dilution", "system": "ATCC12228", "quantity": "MIC", "result": "> 1000 mg/L"}
{"Structure (SMILES)": "Cc1ccc(-c2nc3ccccc3s2)cc1NC(=O)c1cc([N+](=O)[O-])c(N2CCCCC2)cc1Cl", "organism": "Leishmania mexicana", "assay": "parasite growth", "system": "J774.A1", "conditions": "intracellular, amastigote", "quantity": "EC50", "result": "> 10 µM"}
{"Structure (SMILES)": "O=C(O)CN1C(=O)/C(=C/c2ccc(-c3ccc(N(c4ccccc4)c4ccccc4)cc3)cc2)NC1=S", "organism": "Staphylococcus epidermidis", "assay": "microbial killing, broth dilution", "system": "ATCC12228", "quantity": "MBC", "result": "3.9 mg/L"}
{"Structure (SMILES)": "Cc1ccc(-c2nc3ccccc3s2)cc1NC(=O)c1cc([N+](=O)[O-])c(NCCN)cc1Cl", "organism": "Leishmania mexicana", "assay": "parasite growth", "system": "J774.A1", "conditions": "intracellular, amastigote", "quantity": "EC50", "result": "0.25 µM"}
{"Structure (SMILES)": "CC1(C)CC[C@]2(NC(=O)NCCN3CCCC3)CC[C@]3(C)C(=CC[C@@H]4[C@@]5(C)CC[C@@H]6OC(C)(C)OC[C@@]6(C)[C@@H]5CC[C@]43C)[C@@H]2C1", "organism": "Leishmania mexicana", "assay": "parasite growth, resazurin", "conditions": "50 µM, amastigote", "quantity": "inhibition", "result": "99.1%"}
